Data taken from PubChem BioAssay AID1885 (Broad Institute, 2009).
Hit rate of the full screen: of about 300,000 compounds, about 4,400 (1.5%) were called active. The entries come from a sample that favours actives as a whole. A number with no mark means an inactive call.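 How the source made its calls: active means mean inhibition across valid replicates above about 55% (limit read from the data); inconclusive means mean below that limit but half or more replicates reach it; inactive means mean below it, under half of replicates reach it.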

Assay: inhibitors of intracellular T. cruzi growth, primary screen, luminescence, NIH3T3 host cells (AID 1885);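 further: signal also drops with host cell toxicity which is not excluded here; 0% = plate median of DMSO wells and 100% = zero luminescence signal; higher percent means less beta-gal luminescence so fewer parasites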
Settings: T. cruzi beta-gal in NIH3T3, luminescence, 90 h; stronger effect = higher value; concentration not given here
In short: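 Read-out: Parasite load inhibition, % | Test system: Mouse NIH/3T3 fibroblasts infected with β-gal-expressing T. cruzi Tulahuen C4 | Amount: 5,000 cells/well | Medium: DMEM, 2% fetal bovine serum | Signal: GalScreen β-gal luminescence, detergent lysis, 60 min | Timing: 3 h attach, ≥90 h co-culture | Also added: Tulahuen C4 trypomastigotes, 5000/well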

Structure (SMILES)	inhibition
CCN1CCN(CCNC(=O)c2ccc3c(c2)NC(=O)/C(=C\c2ccc(OC)c(OC)c2)S3)CC1	11.8%
COc1ccc(N(CC(=O)Nc2cccc3ccccc23)S(C)(=O)=O)c(OC)c1	-7.06%
CC(=O)c1cc(CN2CCC(n3nccc3NC(=O)c3ccccc3Cl)CC2)cs1	9.08%
Cc1ccc(C(=O)NCC(=O)OCc2nnc(-c3ccccc3)o2)cc1	0.567%
CCOc1ccc2ccccc2c1/C=N/NC(=O)c1c(C)cc(C)[nH]c1=O	13.7%
O=C1[C@H]2[C@@H](c3ccc(F)cc3)N3C(=O)N(c4ccc(C(F)(F)F)cc4)C(=O)[C@@]3(Cc3ccccc3)[C@H]2C(=O)N1C1CCCCC1	36.5%
Cc1ccc(C(=O)c2c(NC(=O)c3ccncc3)sc3c2CCCC3)cc1	57.9% (active)
COC(=O)c1[nH]c2ccccc2c1NC(=O)CN1CCCc2ccccc21	67.6% (active)
CC12CCC(=O)N1C(C(=O)Nc1ccc(F)c(F)c1F)CS2 (configuration not stated)	-7.75%
Cc1ccc(-c2cc(=O)[nH]c(NCc3ccccc3)n2)cc1	-16.4%
Cc1csc(NC(=O)c2ccc(C)s2)n1	-14.9%
COc1cc(-c2cc(C(=O)OCC(=O)Nc3ccc4c(c3)OCO4)c3ccccc3n2)cc(OC)c1OC	5.72%
Cc1[nH]nc(-c2ccc(OCc3cnn(-c4ccccc4)c3)cc2O)c1Oc1ccc(Cl)cc1	57.6% (active)
CCOc1ccc(-c2cc(C(=O)N/N=C/c3ccc(O)cc3)c3ccccc3n2)cc1	18.7%
O=C(NN1CCOCC1)c1cccc(F)c1	-3.38%
COc1ccc(NS(=O)(=O)c2ccc(C)c(C(=O)NCC(c3cccs3)N3CCOCC3)c2)cc1 (configuration not stated)	20.6%
O=C(NC1CCCC1)C1CC(=O)N(c2ccc(F)cc2)C1 (configuration not stated)	5.96%
O=C(/C(=C/c1cccc(Cl)c1)c1nc2ccccc2[nH]1)c1ccccc1	68.4% (active)
Clc1ccc(Nc2nc(-c3cccs3)cs2)nc1	42.7%
Cc1cc(C(=O)N/N=C/c2ccccc2[N+](=O)[O-])c(C)o1	-0.35%
Brc1ccc(OCCn2ccnc2)cc1	68.5% (active)
Cc1nonc1NC(=O)c1oc2ccccc2c1C	-12.6%
CCN(CC(=O)Nc1cc(Cl)ccc1C)C(=O)CSCc1ccc(C)cc1	7.73%
CC1CCN(C(=S)c2cccc([N+](=O)[O-])c2)CC1	1.31%
CSc1ccc(/C=C2\NC(=O)NC2=O)cc1	-13.1%
O=C(COC(=O)c1ncc(Cl)c(Cl)c1Cl)NCc1cccs1	-17.6%
Cc1ccc2nc(SCC(=O)N3CC(C)OC(C)C3)nc(=O)n2c1 (configuration not stated)	-6.75%
